Results published in ChEMBL document CHEMBL4321803 (J Med Chem, 2019).
Active and inactive are the calls of the source. No cut-off for these calls is given here.

How the values were obtained:
[1] = Inhibition of bacterial class B1 metallo beta-lactamase VIM-1 assessed as reduction in breakdown of cephalosporin FC-5 after 10 mins by fluorescence method; set-up: species or system Bacteria
Outline: (§1)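 Enzyme levels: L1 50 pM, IMP-1 20 pM, NDM-1 20 pM, VIM-1 100 pM, VIM-2 500 pM. Inhibitor pre-incubated with enzyme 10 min. Four-parameter fit for IC50.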

[2] = Inhibition of bacterial class D serine beta-lactamase OXA-48 assessed as reduction in breakdown of cephalosporin FC-5 in presence of aqueous sodium bicarbonate after 10 mins by fluorescence method; set-up: species or system Bacteria
Outline: (§2)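 SBL buffer (phosphate pH 7.4, 0.01% v/v Triton X-100) supplemented with 100 mM NaHCO3, room temperature, FC5 5 μM. Enzyme levels: OXA-10 250 pM, OXA-48 12.5 nM. Inhibitor pre-incubated with enzyme 10 min. Initial rates by fluorescence at 380/460 nm. IC50 from a four-parameter fit.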

[3] = Inhibition of bacterial class B1 metallo beta-lactamase IMP-1 assessed as reduction in breakdown of cephalosporin FC-5 after 10 mins by fluorescence method; set-up: species or system Bacteria
Outline: (§3)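 Enzyme levels: L1 50 pM, IMP-1 20 pM, NDM-1 20 pM, VIM-1 100 pM, VIM-2 500 pM. Inhibitor pre-incubated with enzyme 10 min. Initial rates by fluorescence (ex 380/em 460 nm). Four-parameter fit for IC50.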

[4] = Inhibition of bacterial class D serine beta-lactamase OXA-10 assessed as reduction in breakdown of cephalosporin FC-5 after 10 mins by fluorescence method; set-up: species or system Bacteria
Outline: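 Run in SBL buffer (phosphate pH 7.4, 0.01% v/v Triton X-100) at room temperature with 5 μM FC5. Enzyme levels: OXA-10 250 pM, OXA-48 12.5 nM. Enzyme pre-incubated with inhibitor 10 min. Initial rates by fluorescence (ex 380/em 460 nm). IC50 from a four-parameter log(inhibitor) fit.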

[5] = Inhibition of Pseudomonas aeruginosa class C serine beta-lactamase AmpC assessed as reduction in breakdown of cephalosporin FC-5 after 10 mins by fluorescence method
Outline: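 AmpC at 500 pM was pre-incubated with inhibitor for 10 min at room temperature in phosphate buffer, pH 7.4, with 0.01% (v/v) Triton X-100, then given 5 μM FC5. Initial hydrolysis rates were read by fluorescence (ex 380 nm, em 460 nm), and IC50 was taken from a four-parameter log(inhibitor) vs response fit.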

[6] = Inhibition of bacterial class D serine beta-lactamase OXA-10 assessed as reduction in breakdown of cephalosporin FC-5 in presence of aqueous sodium bicarbonate after 10 mins by fluorescence method; set-up: species or system Bacteria; outline: as §2
[7] = Inhibition of Stenotrophomonas maltophilia class B3 metallo beta-lactamse L1 assessed as reduction in breakdown of cephalosporin FC-5 after 10 mins by fluorescence method; outline: as §3
[8] = Inhibition of Aeromonas hydrophila class B2 metallo beta-lactamse CphA assessed as reduction in meropenem hydrolysis after 10 mins by UV absorbance method
[9] = Inhibition of bacterial class B1 metallo beta-lactamase NDM-1 assessed as reduction in breakdown of cephalosporin FC-5 after 10 mins by fluorescence method; set-up: species or system Bacteria; outline: as §1
[10] = Inhibition of bacterial class B1 metallo beta-lactamse VIM-2 assessed as reduction in breakdown of cephalosporin FC-5 after 10 mins by fluorescence method; set-up: species or system Bacteria; outline: as §3
[11] = molecular target: Metallo-beta-lactamase type 2 (Klebsiella pneumoniae) (UniProt C7C422); assay: Inhibition of metallo beta-lactamase NDM-1 in Klebsiella pneumoniae IR43 assessed as potentiation of cefepime-induced antibacterial activity by measuring cefepime MIC at 10 ug/ml by agar dilution method (Rvb > 64 ug/ml)
Outline: (§4)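 Agar dilution MIC of meropenem or cefepime combined with the inhibitor, against NDM-1-producing clinical isolates of E. coli and K. pneumoniae. Interpreted per EUCAST/CLSI guidelines. Reference strain MICs within ±1 log2 dilution of reference values.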

[12] = tested on: Escherichia coli; assay: Inhibition of metallo beta-lactamase NDM-1 in Escherichia coli IR57 assessed as potentiation of meropenem-induced antibacterial activity by measuring meropenem MIC at 10 ug/ml by agar dilution method (Rvb > 64 ug/ml); outline: as §4
[13] = tested on: Escherichia coli; assay: Inhibition of metallo beta-lactamase NDM-1 in Escherichia coli S117 assessed as potentiation of meropenem-induced antibacterial activity by measuring meropenem MIC at 10 ug/ml by agar dilution method (Rvb > 64 ug/ml); outline: as §4
[14] = tested on: Escherichia coli; assay: Inhibition of metallo beta-lactamase NDM-1 in Escherichia coli 91N assessed as potentiation of meropenem-induced antibacterial activity by measuring meropenem MIC at 10 ug/ml by agar dilution method (Rvb > 64 ug/ml); outline: as §4
[15] = tested on: Bacteria; assay: Reversible inhibition of bacterial class B1 metallo beta-lactamase NDM-1 assessed as reduction in breakdown of cephalosporin FC-5 after 15 to 180 mins by fluorescence method
[16] = tested on: Escherichia coli; assay: Inhibition of metallo beta-lactamase NDM-1 in Escherichia coli 91N assessed as potentiation of cefepime-induced antibacterial activity by measuring cefepime MIC at 10 ug/ml by agar dilution method (Rvb > 64 ug/ml); outline: as §4
[17] = molecular target: Metallo-beta-lactamase type 2 (Klebsiella pneumoniae) (UniProt C7C422); assay: Inhibition of metallo beta-lactamase NDM-1 in Klebsiella pneumoniae B68-1 assessed as potentiation of meropenem-induced antibacterial activity by measuring meropenem MIC at 10 ug/ml by agar dilution method (Rvb > 64 ug/ml); outline: as §4
[18] = Inhibition of bacterial class D serine beta-lactamase OXA-48 assessed as reduction in breakdown of cephalosporin FC-5 after 10 mins by fluorescence method; set-up: species or system Bacteria
Outline: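 Run in SBL buffer (phosphate pH 7.4, 0.01% v/v Triton X-100) at room temperature with 5 μM FC5. Enzyme pre-incubated with inhibitor 10 min. IC50 from a four-parameter log(inhibitor) fit.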

[19] = tested on: Escherichia coli; assay: Inhibition of metallo beta-lactamase NDM-1 in Escherichia coli IR57 assessed as potentiation of cefepime-induced antibacterial activity by measuring cefepime MIC at 10 ug/ml by agar dilution method (Rvb > 64 ug/ml); outline: as §4
[20] = tested on: Escherichia coli; assay: Inhibition of metallo beta-lactamase NDM-1 in Escherichia coli S117 assessed as potentiation of cefepime-induced antibacterial activity by measuring cefepime MIC at 10 ug/ml by agar dilution method (Rvb > 64 ug/ml); outline: as §4
[21] = molecular target: Metallo-beta-lactamase type 2 (Klebsiella pneumoniae) (UniProt C7C422); assay: Inhibition of metallo beta-lactamase NDM-1 in Klebsiella pneumoniae B68-1 assessed as potentiation of cefepime-induced antibacterial activity by measuring cefepime MIC at 10 ug/ml by agar dilution method (Rvb > 64 ug/ml); outline: as §4
[22] = Inhibition of recombinant bacterial class B1 metallo beta-lactamase IMP-1 expressed in Escherichia coli assessed as reduction in breakdown of cephalosporin FC-5 preincubated for 10 mins followed by cephalosporin FC-5 addition by fluorescence method; set-up: species or system Bacteria; outline: as §3
[23] = Inhibition of recombinant bacterial class B1 metallo beta-lactamase NDM-1 expressed in Escherichia coli assessed as reduction in breakdown of cephalosporin FC-5 preincubated for 10 mins followed by cephalosporin FC-5 addition by fluorescence method; set-up: species or system Bacteria; outline: as §3
[24] = molecular target: Beta-lactamase OXA-10 (Pseudomonas aeruginosa, UniProt P14489); assay: Inhibition of Pseudomonas aeruginosa class D serine beta-lactamase OXA-10 expressed in Escherichia coli BL21(DE3) cells assessed as reduction in breakdown of cephalosporin FC-5 in presence of aqueous sodium bicarbonate after 10 to 300 mins by fluorescence method
[25] = Inhibition of Klebsiella pneumoniae class D serine beta-lactamase N-terminal His-tagged OXA-48 expressed in Escherichia coli BL21(DE3) cells assessed as reduction in breakdown of cephalosporin FC-5 in presence of aqueous sodium bicarbonate after 10 to 300 mins by fluorescence method
[26] = Inhibition of Pseudomonas aeruginosa PAO1 class C serine beta-lactamase N-terminal His- tagged AmpC expressed in Escherichia coli BL21(DE3) cells assessed as reduction in breakdown of cephalosporin FC-5 preincubated for 10 to 300 mins followed by cephalosporin FC-5 addition by fluorescence method

Sequence of Metallo-beta-lactamase type 2 (Klebsiella pneumoniae) (C7C422 whole entry): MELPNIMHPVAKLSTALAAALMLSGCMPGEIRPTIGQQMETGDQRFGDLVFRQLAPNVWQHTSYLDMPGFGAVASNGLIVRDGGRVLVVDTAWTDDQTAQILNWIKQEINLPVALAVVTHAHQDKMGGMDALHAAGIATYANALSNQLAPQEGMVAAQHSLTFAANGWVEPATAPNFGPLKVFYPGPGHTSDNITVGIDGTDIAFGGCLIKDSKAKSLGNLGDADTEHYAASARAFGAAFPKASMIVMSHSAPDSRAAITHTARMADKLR
Sequence of Beta-lactamase OXA-10 (P14489 whole entry): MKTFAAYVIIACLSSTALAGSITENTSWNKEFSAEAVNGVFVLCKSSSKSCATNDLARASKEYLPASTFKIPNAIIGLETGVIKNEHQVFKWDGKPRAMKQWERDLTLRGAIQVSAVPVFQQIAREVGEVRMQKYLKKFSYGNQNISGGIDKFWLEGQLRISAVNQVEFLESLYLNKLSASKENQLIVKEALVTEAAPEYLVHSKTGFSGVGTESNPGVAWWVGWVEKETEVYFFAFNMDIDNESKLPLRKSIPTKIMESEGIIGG

| IC50 [1] [µM] | IC50 [8] [µM] | Compound | IC50 [2] [µM] | IC50 [3] [µM] | IC50 [4] [nM] | IC50 [5] [nM] | IC50 [6] [nM] | IC50 [7] [µM] | IC50 [10] [µM] | also measured |
| --- | --- | --- | --- | --- | --- | --- | --- | --- | --- | --- |
| 398 | 631 | O=C(O)C[C@@H]1CC[C@H](NC(=O)Cc2cccs2)B(O)O1 [VABORBACTAM] | 32 | 126 | > 400000 | 5000 | > 400000 | 336 | 316 | IC50 [9]: 631 µM |
| 0.085 | > 100 | NCc1ccc(C(=O)N[C@H]2Cc3cccc(C(=O)O)c3OB2O)cc1 |  |  |  |  |  |  |  | IC50 [22]: 1000 nM; IC50 [23]: 29 nM; IC50 [24]: 5.1 µM; IC50 [25]: 2600 nM; IC50 [26]: 120 nM |

| Compound | IC50 [1] [µM] | IC50 [8] [µM] | IC50 [2] [µM] | IC50 [3] [µM] | IC50 [4] [nM] | IC50 [5] [nM] | IC50 [6] [nM] | IC50 [7] [µM] | IC50 [10] [µM] | also measured |
| --- | --- | --- | --- | --- | --- | --- | --- | --- | --- | --- |
| NCCN[C@H]1CC[C@H](CC(=O)N[C@H]2Cc3cccc(C(=O)O)c3OB2O)CC1 |  | 2.51 | 2.39 | 2.51 | 234 | 301 | 645 | > 10 | 0.0005 | MIC [11]: 0.5 µg/mL; MIC [12]: 0.5 µg/mL; MIC [13]: 1 µg/mL; MIC [14]: 0.125 µg/mL; inhibition [15]: Active; MIC [16]: 4 µg/mL; MIC [17]: 0.5 µg/mL; IC50 [18]: 537 nM; MIC [19]: 8 µg/mL; MIC [20]: 16 µg/mL; MIC [21]: 0.5 µg/mL |
